# Screens from PubChem BioAssay.
# Sampled rows, rich in hits. Any-hit rate of the full collection: about 6.8%.
# core dimer inh: HCV core protein dimerization inhibition. TR-FRET GST/Flag-core106 dimerization, 1536-well. inhibition, % at 5 µM. 0.33% of 300,000 active. AID 1899;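 active = inhibition above the mean of all tested compounds plus 3 SD, set per screening campaign, cut at about 45% in these data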
#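 System: GST-tagged and Flag-tagged HCV core protein residues 1-106 / Input: core106 proteins, GST 13.5 nM and Flag 17 nM / Buffer or medium: KF-containing HEPES buffer, pH 7.45, DTT, CHAPS, BSA / Probe or stimulus: Eu-anti-GST and XL665-anti-Flag labelled anti-tag antibodies / Schedule: 4 h, 22.5 °C incubation / Technique: TR-FRET 671 and 617 nm emission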
# ALR inh: human ALR oxidase inhibition via reduced H2O2. 3.8% of 290,000 active. inhibition, % (test concentration not listed). P55789. purified ALR, DTT oxidation, H2O2 HRP-luminol luminescence. AID 485317;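 active = mean replicate inhibition above about 79%, with every replicate also reaching it, limit read from the data; inconclusive = only one of the two criteria met; inactive = mean below limit and not every replicate reaching it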
# Target sequence (P55789 whole entry, looked up): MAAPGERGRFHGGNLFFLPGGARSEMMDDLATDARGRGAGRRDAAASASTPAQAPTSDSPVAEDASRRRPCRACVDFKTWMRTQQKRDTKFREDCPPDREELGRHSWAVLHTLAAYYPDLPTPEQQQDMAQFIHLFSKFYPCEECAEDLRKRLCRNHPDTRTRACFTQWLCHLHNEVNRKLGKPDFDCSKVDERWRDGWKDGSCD
# HSF-1 act: increases HSF-1 driven luciferase reporter signal. activation, % at 9 µM. AID 504408. 1.7% of 300,000 active. NIH3T3-HGL HSF-1 luciferase reporter, MG132, 8 h; 100% = twice DMSO control signal;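 active = mean replicate activation of at least 50% with a set share of replicates each reaching 50%; inconclusive = only one of those two conditions met; inactive = mean below 50% and too few replicates reaching it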;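 note: 0% = median of the neutral control wells and 100% = twice that signal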
# HSF1 inh: HSF1 inhibition; activity change, negative = inhibition, % at 7.5 µM (by protocol); 0.77% of 300,000 active; AID 2098; NIH3T3-HGL HSE-luciferase, MG132-induced, luminescence 8 h; hits give low values;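 active = more than half of replicate wells show activity change below -50%, luminescence cut by over half; inconclusive = some wells, but at most half, below -50%; inactive = no replicate well below -50%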;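 note: luciferase reports HSF-1 transcriptional activity via heat shock element; 0% = median of DMSO wells and -100% = zero luminescence signal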
# AI-2 QS modul: Vibrio harveyi AI-2 quorum sensing modulation; Vibrio harveyi JMH597 AI-2 luminescence/OD600 ratio, 9 h; hits give low values; strain lacks LuxN and CqsS sensors; 0 = neutral-control median; activity change, % at 7.5 µM; 0.4% of 300,000 active; AID 2094; in the data active = activity change below about -75%, passing the limit was not always enough; inconclusive = no clear call, values can overlap the other calls;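 note: luminescence divided by OD600 gain over 9 h not by final OD600 alone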
# PHOSPHO1 inh: inhibitors of human PHOSPHO1 phosphatase; inhibition, % at 13.3 µM; 1.1% of 290,000 active; recombinant PHOSPHO1, absorbance phosphatase assay; in the data active = inhibition above about 60%
# Target sequence (Q8TCT1 whole entry, looked up): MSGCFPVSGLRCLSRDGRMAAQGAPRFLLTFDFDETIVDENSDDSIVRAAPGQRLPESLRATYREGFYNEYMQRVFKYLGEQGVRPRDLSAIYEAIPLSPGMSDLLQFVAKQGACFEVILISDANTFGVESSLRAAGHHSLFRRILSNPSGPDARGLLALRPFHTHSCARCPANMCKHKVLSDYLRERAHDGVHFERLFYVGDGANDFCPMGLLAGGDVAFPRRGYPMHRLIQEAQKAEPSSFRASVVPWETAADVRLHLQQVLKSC
# * hit, by the source's call; ? = inconclusive; / = no result given.
SMILES,core dimer inh,ALR inh,HSF-1 act,HSF1 inh,AI-2 QS modul,PHOSPHO1 inh
CN(CC(=O)Nc1ccccc1Br)CC(=O)Nc1ccccc1C(F)(F)F,-3.5,-23.5,-6.9,-1.6,9.0,38.1
Cc1ccnc(NC(=O)c2ccc(C(=O)c3ccccc3)cc2)c1,-1.3,3.5,9.7,-9.4,11.7,/
COc1ccc(Br)cc1C1CC(=O)N2CN(Cc3ccccc3)CSC2=C1C#N (configuration not stated),-0.4,-34.2,-5.0,5.4,28.3,23.9
CN1C(=O)CC(N2CCN(c3ccc(Cl)cc3)CC2)C1=O (configuration not stated),-11.6,98.0*,8.4,-4.4,37.6,-1.1
O=C(Cc1ccccc1)N1CCN=C1SCc1cccc([N+](=O)[O-])c1,3.3,98.0*,34.9,11.9,16.2,57.0
Cc1ccc(C(=O)/C=C/c2c[nH]c3ccccc23)cc1,1.0,37.3,39.7,14.3,0.0,54.0
CCOC(=O)N1CCN(c2cc(C)c(C(C)=O)cc2F)CC1,-2.4,-6.2,-16.6,-2.4,24.1,-15.4
Cc1cc2nc3n(c2cc1C)CC1CC(C(=O)NCc2ccco2)N(C)C31 (configuration not stated),-3.3,/,-20.5,-1.5,-1.3,43.6
COc1cc(C(CC(=O)Nc2ccc(Cl)cn2)N2Cc3ccccc3C2=O)cc(OC)c1OC (configuration not stated),-2.7,-7.8,42.9,15.2,25.6,25.7
C/C(=N\Nc1ccc(Cl)cc1)c1c(O)cc(C)oc1=O,-7.0,98.6*,25.2,21.2,30.0,-81.7
COc1cc(-c2nc3ccc4ccccc4c3c3c2CCC3)ccc1O,-6.0,96.2*,10.7,0.8,4.8,12.1
CC1CCCC(C)N1C(=O)CSc1nnc(COc2ccc(F)cc2)o1 (configuration not stated),0.2,/,-7.3,-4.8,4.6,36.2
O=c1cc(COc2ccccc2[N+](=O)[O-])nc2sccn12,2.5,/,9.0,4.1,9.3,-23.4
CCN(CC)S(=O)(=O)c1cccc(-c2nnc(SCC(=O)c3ccc(Cl)s3)n2C)c1,25.1,20.3,-28.8,-17.3,13.2,63.7*
CC(=O)C1=C(C)NC(=O)NC1c1ccc(Cl)cc1 (configuration not stated),-7.6,-1.0,/,/,22.6,32.5
O=C(NS(=O)(=O)N1CCCC1)C1=C(N2CCCC2)COC1=O,/,1.4,/,/,/,/
CCN1CCCC1CNC(=O)CSCc1nc(-c2ccccc2C)oc1C (configuration not stated),-1.9,99.7*,6.2,1.8,17.4,40.3
O=C(NCC1CCCO1)c1ccc2c(c1)N(Cc1ccc(F)cc1Cl)C(=O)CS2 (configuration not stated),-1.7,/,11.8,4.7,46.7,52.6
Cc1oc(-c2cccs2)nc1CN1CCC(c2ccccc2)CC1,4.6,-25.0,-8.9,-17.8,22.9,5.5
COc1ccc(/C=N/NC(=O)c2nn(-c3ccc(C)c(C)c3)c(=O)c3ccccc23)cc1,55.7*,-7.7,4.4,13.4,-6.2,-6.1
COc1ccc(N(CC(=O)Nc2cccnc2)S(=O)(=O)c2ccccc2)cc1OC,-1.7,/,39.3,13.3,17.8,19.0
COC(=O)c1ccc(NC(=O)CS(=O)(=O)Cc2ccccc2)cc1,2.4,-3.5,-14.9,4.8,6.3,-6.8
CCn1c(Cl)c(C=O)s/c1=N\S(=O)(=O)c1ccccc1,8.3,36.5,113.2*,77.5,25.4,3.6
CCCc1cn(S(=O)(=O)c2ccc(OC)cc2OC)nc1N,2.6,98.0*,18.5,13.2,24.8,2.9
COC(=O)/C=C1\N/C(=N\c2nc(C)cc(C)n2)N(c2ccccc2)C1=O,0.7,96.6*,-0.4,9.9,3.3,12.2
SMILES,core dimer inh,ALR inh,HSF-1 act,HSF1 inh,AI-2 QS modul,PHOSPHO1 inh
CCc1nnc(NC(=O)CCC(=O)N2CCN(c3cc(Cl)ccc3C)CC2)s1,10.7,-1.9,2.6,11.2,19.7,38.2
CC1CN(C(=O)C(C)Sc2nc3ccccc3s2)CC(C)O1 (configuration not stated),-8.1,98.7*,-0.1,-0.9,16.4,22.0
CC(=O)N1CCCC1(C(=O)O)c1ccccc1 (configuration not stated),-2.1,/,1.4,0.2,2.6,11.7
Cc1ccc2nc(SCc3ccc([N+](=O)[O-])cc3)[nH]c2c1,-4.1,-3.7,82.2*,67.3,-34.3,-108.2
O=C1NC(=Nc2ccccc2Cl)S/C1=C\c1ccc(C(=O)O)cc1,12.3,60.9,3.0,2.5,11.4,27.0
Cc1cc(Cn2ccnc2)c(C)cc1Cn1ccnc1,-5.5,-2.7,0.3,-1.0,23.9,14.1
Cc1cc(NC(=O)Cc2cccs2)no1,28.4,/,/,/,/,14.3
O=C(C1CC1)N1CCN=C1SCc1ccccc1,1.3,-0.7,0.0,5.8,20.2,22.2
O=C(CSCc1ccccc1)Nc1ccc(S(=O)(=O)Nc2ncccn2)cc1,6.1,98.0*,-2.5,-4.8,-10.2,23.9
COc1ccc(CNC(=O)c2sc(=S)n(-c3ccccc3)c2N)cc1,0.3,45.8,-72.6,-67.4*,3.3,-59.2
CCCCCN(C(=O)CCC(=O)OCc1ccc(Cl)cc1Cl)c1c(N)n(CCCC)c(=O)[nH]c1=O,6.0,-8.8,12.0,8.5,9.6,/
CCC(C)N1C(=O)S/C(=C/c2ccc(N3CCOCC3)cc2C)C1=O (configuration not stated),-3.1,12.2,-2.9,-8.5,5.0,-3.4
CCCn1c(CCC(=O)O)ccc1-c1cccs1,9.2,98.7*,-10.6,7.8,11.0,27.1
Cc1ccsc1C(=O)Nc1nnc(-c2ccco2)o1,-1.2,33.2,-7.9,-12.9,-127.2*,20.8
CCOC(=O)C(=Cc1ccc(-n2ccnc2)cc1)C(=O)OCC,-3.9,53.7,128.0*,71.6,33.5,5.4
COc1cccc(-c2nc(CS(=O)(=O)CC(=O)NCCCN3C(C)CCCC3C)c(C)o2)c1 (configuration not stated),-7.8,10.7,-28.7,-1.4,3.0,29.3
CCOC(=O)c1nn(-c2ccc(F)cc2)c(=O)cc1OCC(=O)N1CCN(c2ccccc2)CC1,2.1,/,19.2,-0.8,2.1,/
Cc1ccc(NC(=O)COC(=O)CSC(=S)N2CCOCC2)cc1,2.5,98.3*,18.1,-7.5,-3.7,28.3
Cc1ccccc1CN(C)C(=O)COC(=O)CSc1ccc([N+](=O)[O-])cc1,0.2,98.8*,-7.9,-8.6,19.8,/
